Laboratory results as given in ChEMBL document CHEMBL3734701, “Synthesis and antibacterial activity of 4″-O-(trans-β-arylacrylamido)carbamoyl azithromycin analogs” (2015).
Converted amounts (≈) assume the structure as drawn.

Columns and labels:
Format in all cases: functional
Streptococcus pneumoniae [1] = test: Antibacterial activity against erythromycin-susceptible Streptococcus pneumoniae ATCC 49619 by broth microdilution method
Summary of the method: (§1)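 Broth microdilution MIC following the NCCL-recommended method. Panel of sensitive and resistant Gram-positive strains: S. pyogenes S2 (erythromycin-susceptible clinical isolate), S. aureus ATCC25923 and S. pneumoniae ATCC49619 (erythromycin-susceptible). Azithromycin and clarithromycin were run alongside as references.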

Staphylococcus aureus [2] = test: Antibacterial activity against erythromycin-susceptible Staphylococcus aureus ATCC 25923 by broth microdilution method; summary of the method: as §1
Streptococcus pneumoniae [3] = test: Antibacterial activity against erythromycin-resistant Streptococcus pneumoniae B1 expressing ermB gene by broth microdilution method
Summary of the method: (§2)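 MICs measured in vitro by broth microdilution following NCCL recommendations, against a Gram-positive panel of sensitive and resistant strains. Azithromycin and clarithromycin were tested alongside as references.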

Streptococcus pyogenes [4] = test: Antibacterial activity against clinically isolated erythromycin-resistant Streptococcus pyogenes R2 by broth microdilution method; summary of the method: as §2
Streptococcus pyogenes [5] = test: Antibacterial activity against clinically isolated erythromycin-susceptible Streptococcus pyogenes S2 by broth microdilution method; summary of the method: as §1
Staphylococcus aureus [6] = test: Antibacterial activity against methicillin-susceptible Staphylococcus aureus ATCC 29213 by broth microdilution method; summary of the method: as §2
Streptococcus pneumoniae [7] = test: Antibacterial activity against erythromycin-resistant Streptococcus pneumoniae A22072 expressing mefA gene by broth microdilution method; summary of the method: as §2
Staphylococcus aureus [8] = test: Antibacterial activity against clinically isolated penicillin-resistant Staphylococcus aureus by broth microdilution method
Summary of the method: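 Clinical penicillin-resistant S. aureus isolate, not further characterized, tested in a Gram-positive panel. MIC was measured by broth microdilution following NCCL recommendations, with azithromycin and clarithromycin as references.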

Streptococcus pneumoniae [9] = test: Antibacterial activity against erythromycin-resistant Streptococcus pneumoniae AB11 expressing ermB and mefA genes by broth microdilution method; summary of the method: as §2

| Structure (SMILES) | MIC (Streptococcus pneumoniae [1]) [µg/mL] | MIC (Staphylococcus aureus [2]) [µg/mL] | MIC (Streptococcus pneumoniae [3]) [µg/mL] | MIC (Streptococcus pyogenes [4]) [µg/mL] | MIC (Streptococcus pyogenes [5]) [µg/mL] | MIC (Staphylococcus aureus [6]) [µg/mL] | MIC (Streptococcus pneumoniae [7]) [µg/mL] | MIC (Staphylococcus aureus [8]) [µg/mL] | MIC (Streptococcus pneumoniae [9]) [µg/mL] |
| --- | --- | --- | --- | --- | --- | --- | --- | --- | --- |
| CC[C@H]1OC(=O)[C@@H](C)[C@H](O[C@H]2C[C@@](C)(OC)[C@@H](OC(=O)NNC(=O)/C=C/c3ccc(F)cc3)[C@H](C)O2)[C@@H](C)[C@H](O[C@H]2O[C@@H](C)C[C@@H](N(C)C)[C@@H]2O)[C@@](C)(O)C[C@H](C)CN(C)[C@@H](C)[C@@H]2OC(=O)O[C@@]12C | 16 (≈ 16.3 µM) | 2 (≈ 2.04 µM) | 64 (≈ 65.2 µM) | 64 (≈ 65.2 µM) | 0.5 (≈ 0.51 µM) | 8 (≈ 8.15 µM) | 2 (≈ 2.04 µM) | 16 (≈ 16.3 µM) | 16 (≈ 16.3 µM) |
| CC[C@H]1OC(=O)[C@@H](C)[C@H](O[C@H]2C[C@@](C)(OC)[C@@H](OC(=O)NNC(=O)/C=C/c3ccc(Cl)cc3)[C@H](C)O2)[C@@H](C)[C@H](O[C@H]2O[C@@H](C)C[C@@H](N(C)C)[C@@H]2O)[C@@](C)(O)C[C@H](C)CN(C)[C@@H](C)[C@@H]2OC(=O)O[C@@]12C | 4 (≈ 4.01 µM) | 8 (≈ 8.02 µM) | 8 (≈ 8.02 µM) | 32 (≈ 32.1 µM) | 1 (≈ 1 µM) | 8 (≈ 8.02 µM) | 0.5 (≈ 0.501 µM) | 8 (≈ 8.02 µM) | 8 (≈ 8.02 µM) |
| CC[C@@H]1OC(=O)[C@H](C)[C@@H](O[C@H]2C[C@@](C)(OC)[C@@H](OC(=O)NNC(=O)/C=C/c3ccccc3OC)[C@H](C)O2)[C@@H](C)[C@@H](O[C@@H]2O[C@H](C)C[C@H](N(C)C)[C@H]2O)[C@](C)(O)C[C@@H](C)CN(C)[C@H](C)[C@@H](OC(=O)NCc2ccc(OC)cc2)[C@]1(C)O | 0.25 (≈ 0.221 µM) | 1 (≈ 0.885 µM) | 4 (≈ 3.54 µM) | 64 (≈ 56.6 µM) | 0.25 (≈ 0.221 µM) | 4 (≈ 3.54 µM) | 0.25 (≈ 0.221 µM) | 4 (≈ 3.54 µM) | 8 (≈ 7.08 µM) |
| CC[C@H]1OC(=O)[C@@H](C)[C@H](O[C@H]2C[C@@](C)(OC)[C@@H](OC(=O)NNC(=O)/C=C/c3ccc(Br)cc3)[C@H](C)O2)[C@@H](C)[C@H](O[C@H]2O[C@@H](C)C[C@@H](N(C)C)[C@@H]2O)[C@@](C)(O)C[C@H](C)CN(C)[C@@H](C)[C@@H]2OC(=O)O[C@@]12C | 4 (≈ 3.84 µM) | 4 (≈ 3.84 µM) | 8 (≈ 7.68 µM) | 16 (≈ 15.4 µM) | 1 (≈ 0.96 µM) | 4 (≈ 3.84 µM) | 0.25 (≈ 0.24 µM) | 8 (≈ 7.68 µM) | 4 (≈ 3.84 µM) |
| CC[C@H]1OC(=O)[C@H](C)[C@@H](O[C@H]2C[C@@](C)(OC)[C@@H](O)[C@H](C)O2)[C@H](C)[C@@H](O[C@@H]2O[C@H](C)C[C@H](N(C)C)[C@H]2O)[C@](C)(O)C[C@@H](C)C(=O)[C@H](C)[C@@H](O)[C@]1(C)O [ERYTHROMYCIN] | 0.03 (≈ 0.0409 µM) | 0.06 (≈ 0.0818 µM) | > 128 | ≥ 128 | 0.12 (≈ 0.164 µM) | 0.12 (≈ 0.164 µM) | 8 (≈ 10.9 µM) | 0.25 (≈ 0.341 µM) | 256 (≈ 349 µM) |
| CC[C@H]1OC(=O)[C@@H](C)[C@H](O[C@@H]2C[C@](C)(OC)[C@H](OC(=O)NNC(=O)/C=C/c3ccc(OC)c(OC)c3)[C@@H](C)O2)[C@H](C)[C@H](O[C@H]2O[C@@H](C)C[C@@H](N(C)C)[C@@H]2O)[C@@](C)(O)C[C@H](C)CN(C)[C@@H](C)[C@H](OC(=O)NCc2ccccc2)[C@@]1(C)O | 0.06 (≈ 0.0531 µM) | 0.5 (≈ 0.442 µM) | 64 (≈ 56.6 µM) | 64 (≈ 56.6 µM) | 0.25 (≈ 0.221 µM) | 4 (≈ 3.54 µM) | 2 (≈ 1.77 µM) | 2 (≈ 1.77 µM) | 64 (≈ 56.6 µM) |
| CC[C@@H]1OC(=O)[C@H](C)[C@@H](O[C@H]2C[C@@](C)(OC)[C@@H](OC(=O)NNC(=O)/C=C/c3ccccc3)[C@H](C)O2)[C@@H](C)[C@@H](O[C@@H]2O[C@H](C)C[C@H](N(C)C)[C@H]2O)[C@](C)(O)C[C@@H](C)CN(C)[C@H](C)[C@@H](OC(=O)NCc2ccccc2)[C@]1(C)O | 0.5 (≈ 0.467 µM) | 0.5 (≈ 0.467 µM) | 2 (≈ 1.87 µM) | 32 (≈ 29.9 µM) | 0.5 (≈ 0.467 µM) | 1 (≈ 0.934 µM) | 1 (≈ 0.934 µM) | 1 (≈ 0.934 µM) | 4 (≈ 3.74 µM) |
| CC[C@@H]1OC(=O)[C@H](C)[C@@H](O[C@H]2C[C@@](C)(OC)[C@@H](OC(=O)NNC(=O)/C=C/c3ccco3)[C@H](C)O2)[C@@H](C)[C@@H](O[C@@H]2O[C@H](C)C[C@H](N(C)C)[C@H]2O)[C@](C)(O)C[C@@H](C)CN(C)[C@H](C)[C@@H](OC(=O)NCc2ccccc2)[C@]1(C)O | 0.12 (≈ 0.113 µM) | 1 (≈ 0.943 µM) | 4 (≈ 3.77 µM) | 64 (≈ 60.4 µM) | 0.25 (≈ 0.236 µM) | 4 (≈ 3.77 µM) | 0.12 (≈ 0.113 µM) | 1 (≈ 0.943 µM) | 8 (≈ 7.55 µM) |
| CC[C@H]1OC(=O)[C@@H](C)[C@H](O[C@@H]2C[C@](C)(OC)[C@H](OC(=O)NNC(=O)/C=C/c3ccc(OC)c(OC)c3)[C@@H](C)O2)[C@H](C)[C@H](O[C@H]2O[C@@H](C)C[C@@H](N(C)C)[C@@H]2O)[C@@](C)(O)C[C@H](C)CN(C)[C@@H](C)[C@H](OC(=O)NCc2ccc(OC)cc2)[C@@]1(C)O | 0.5 (≈ 0.431 µM) | 2 (≈ 1.72 µM) | 2 (≈ 1.72 µM) | 64 (≈ 55.2 µM) | 0.5 (≈ 0.431 µM) | 4 (≈ 3.45 µM) | 0.25 (≈ 0.215 µM) | 4 (≈ 3.45 µM) | 8 (≈ 6.89 µM) |
| CC[C@H]1OC(=O)[C@@H](C)[C@H](O[C@H]2C[C@@](C)(OC)[C@@H](OC(=O)NNC(=O)/C=C/c3ccc([N+](=O)[O-])cc3)[C@H](C)O2)[C@@H](C)[C@H](O[C@H]2O[C@@H](C)C[C@@H](N(C)C)[C@@H]2O)[C@@](C)(O)C[C@H](C)CN(C)[C@@H](C)[C@@H]2OC(=O)O[C@@]12C | 2 (≈ 1.98 µM) | 2 (≈ 1.98 µM) | 16 (≈ 15.9 µM) | ≥ 128 | 0.25 (≈ 0.248 µM) | 8 (≈ 7.94 µM) | 0.5 (≈ 0.496 µM) | 16 (≈ 15.9 µM) | 8 (≈ 7.94 µM) |
| CC[C@H]1OC(=O)[C@@H](C)[C@H](O[C@H]2C[C@@](C)(OC)[C@@H](OC(=O)NNC(=O)/C=C/c3ccccc3)[C@H](C)O2)[C@@H](C)[C@H](O[C@H]2O[C@@H](C)C[C@@H](N(C)C)[C@@H]2O)[C@@](C)(O)C[C@H](C)CN(C)[C@@H](C)[C@@H]2OC(=O)O[C@@]12C | 2 (≈ 2.08 µM) | 8 (≈ 8.31 µM) | 8 (≈ 8.31 µM) | 64 (≈ 66.4 µM) | 0.25 (≈ 0.26 µM) | 8 (≈ 8.31 µM) | 0.25 (≈ 0.26 µM) | 8 (≈ 8.31 µM) | 4 (≈ 4.15 µM) |
| CC[C@@H]1OC(=O)[C@H](C)[C@@H](O[C@H]2C[C@@](C)(OC)[C@@H](OC(=O)NNC(=O)/C=C/c3cc(OC)c(OC)c(OC)c3)[C@H](C)O2)[C@@H](C)[C@@H](O[C@@H]2O[C@H](C)C[C@H](N(C)C)[C@H]2O)[C@](C)(O)C[C@@H](C)CN(C)[C@H](C)[C@@H](OC(=O)NCc2ccccc2)[C@]1(C)O | 0.5 (≈ 0.431 µM) | 1 (≈ 0.862 µM) | 32 (≈ 27.6 µM) | 64 (≈ 55.2 µM) | 1 (≈ 0.862 µM) | 4 (≈ 3.45 µM) | 2 (≈ 1.72 µM) | 4 (≈ 3.45 µM) | 16 (≈ 13.8 µM) |
| CC[C@@H]1OC(=O)[C@H](C)[C@@H](O[C@H]2C[C@@](C)(OC)[C@@H](OC(=O)NNC(=O)/C=C/c3ccccc3OC)[C@H](C)O2)[C@@H](C)[C@@H](O[C@@H]2O[C@H](C)C[C@H](N(C)C)[C@H]2O)[C@](C)(O)C[C@@H](C)CN(C)[C@H](C)[C@@H](OC(=O)NCc2ccccc2)[C@]1(C)O | 0.5 (≈ 0.454 µM) | 0.5 (≈ 0.454 µM) | 16 (≈ 14.5 µM) | 32 (≈ 29.1 µM) | 0.25 (≈ 0.227 µM) | 2 (≈ 1.82 µM) | 0.5 (≈ 0.454 µM) | 2 (≈ 1.82 µM) | 8 (≈ 7.27 µM) |
| CC[C@H]1OC(=O)[C@@H](C)[C@H](O[C@@H]2C[C@](C)(OC)[C@H](OC(=O)NNC(=O)/C=C/c3ccc(Br)cc3)[C@@H](C)O2)[C@H](C)[C@H](O[C@H]2O[C@@H](C)C[C@@H](N(C)C)[C@@H]2O)[C@@](C)(O)C[C@H](C)CN(C)[C@@H](C)[C@H](OC(=O)NCc2ccccc2)[C@@]1(C)O | 0.25 (≈ 0.218 µM) | 0.5 (≈ 0.435 µM) | 1 (≈ 0.87 µM) | 16 (≈ 13.9 µM) | 0.25 (≈ 0.218 µM) | 2 (≈ 1.74 µM) | 0.12 (≈ 0.104 µM) | 2 (≈ 1.74 µM) | 1 (≈ 0.87 µM) |
| CC[C@H]1OC(=O)[C@@H](C)[C@H](O[C@@H]2C[C@](C)(OC)[C@H](OC(=O)NNC(=O)/C=C/c3ccc([N+](=O)[O-])cc3)[C@@H](C)O2)[C@H](C)[C@H](O[C@H]2O[C@@H](C)C[C@@H](N(C)C)[C@@H]2O)[C@@](C)(O)C[C@H](C)CN(C)[C@@H](C)[C@H](OC(=O)NCc2ccc(OC)cc2)[C@@]1(C)O | 1 (≈ 0.873 µM) | 4 (≈ 3.49 µM) | 2 (≈ 1.75 µM) | 32 (≈ 27.9 µM) | 0.25 (≈ 0.218 µM) | 8 (≈ 6.98 µM) | 0.5 (≈ 0.437 µM) | 8 (≈ 6.98 µM) | 8 (≈ 6.98 µM) |
| CC[C@@H]1OC(=O)[C@H](C)[C@@H](O[C@H]2C[C@@](C)(OC)[C@@H](OC(=O)NNC(=O)/C=C/c3ccco3)[C@H](C)O2)[C@@H](C)[C@@H](O[C@@H]2O[C@H](C)C[C@H](N(C)C)[C@H]2O)[C@](C)(O)C[C@@H](C)CN(C)[C@H](C)[C@@H](OC(=O)NCc2ccc(OC)cc2)[C@]1(C)O | 0.5 (≈ 0.459 µM) | 1 (≈ 0.917 µM) | 2 (≈ 1.83 µM) | 64 (≈ 58.7 µM) | 0.25 (≈ 0.229 µM) | 4 (≈ 3.67 µM) | 0.25 (≈ 0.229 µM) | 2 (≈ 1.83 µM) | 8 (≈ 7.34 µM) |
